Measurements published in ChEMBL document CHEMBL5247578, “Effective synthesis of benzimidazoles-imidazo[1,2-a]pyrazine conjugates: A comparative study of mono-and bis-benzimidazoles for antitumor activity” (Eur J Med Chem, 2019).

What was measured:
RXF 393 = assay: Antiproliferative activity against human RXF 393 cells assessed as cell growth at 0.00000001 M incubated for 48 hrs by SRB assay relative to control; format: functional; conditions: dose 10 nM, read-out: Activity
MDA-MB-231 = assay: Growth inhibition against human MDA-MB-231 cells assessed as total growth inhibitory concentration incubated for 48 hrs by sulforhodamine B assay; format: functional
Calf thymus DNA = assay: Binding affinity to calf thymus DNA assessed as intercalation by measuring hypochromic shift at 20 uM by UV-vis spectrophotometric method relative to control; format: nucleic-acid assay; conditions: Bos taurus
SF-295 = assay: Antiproliferative activity against human SF-295 cells assessed as cell growth at 0.0001 M incubated for 48 hrs by SRB assay relative to control; format: functional; conditions: read-out: Activity
LOX IMVI = assay: Antiproliferative activity against human LOX IMVI cells assessed as cell growth at 0.00001 M incubated for 48 hrs by SRB assay relative to control; format: functional; conditions: read-out: Activity
HCC 2998 [1] = assay: Antiproliferative activity against human HCC 2998 cells assessed as cell growth at 0.00001 M incubated for 48 hrs by SRB assay relative to control; format: functional; conditions: read-out: Activity
Outline: (§1)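 NCI-60 five-dose screen (10^-4 to 10^-8 M). Cells grown in RPMI 1640 with 5% FBS and 2 mM L-glutamine, plated at 5,000-40,000 cells/well and preincubated 24 h. Drug given from DMSO stock, then 48 h at 37 °C, 5% CO2. For adherent lines, cells fixed with cold TCA, SRB-stained and read at 515 nm. Percent growth taken against time-zero and untreated control.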

HCC 2998 [2] = assay: Antiproliferative activity against human HCC 2998 cells assessed as cell growth at 0.0001 M incubated for 48 hrs by SRB assay relative to control; format: functional; conditions: read-out: Activity; outline: as §1
SF-268 [3] = assay: Antiproliferative activity against human SF-268 cells assessed as cell growth at 0.00001 M incubated for 48 hrs by SRB assay relative to control; format: functional; conditions: read-out: Activity
MDA-MB-468 = assay: Antiproliferative activity against human MDA-MB-468 cells assessed as cell growth at 0.0000001 M incubated for 48 hrs by SRB assay relative to control; format: functional; conditions: dose 100 nM, read-out: Activity
SF-268 [4] = assay: Growth inhibition against human SF-268 cells incubated for 48 hrs by sulforhodamine B assay; format: functional
SW-620 = assay: Antiproliferative activity against human SW620 cells assessed as cell growth at 0.0000001 M incubated for 48 hrs by SRB assay relative to control; format: functional; conditions: dose 100 nM, read-out: Activity
MDA-MB-435 [5] = assay: Antiproliferative activity against human MDA-MB-435 cells assessed as cell growth at 0.000001 M incubated for 48 hrs by SRB assay relative to control; format: functional; conditions: read-out: Activity
HCC 2998 [6] = assay: Growth inhibition against human HCC 2998 cells assessed as total growth inhibitory concentration incubated for 48 hrs by sulforhodamine B assay; format: functional
HOP-92 [7] = assay: Antiproliferative activity against human HOP-92 cells assessed as cell growth at 0.00000001 M incubated for 48 hrs by SRB assay relative to control; format: functional; conditions: dose 10 nM, read-out: Activity; outline: as §1
CCRF-CEM = assay: Antiproliferative activity against human CCRF-CEM cells assessed as cell growth at 0.00001 M incubated for 48 hrs by SRB assay relative to control; format: functional; conditions: read-out: Activity
Outline: (§2)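 NCI-60 five-dose screen over 10^-4–10^-8 M (10-fold dilutions). Cells grown in RPMI 1640 with 5% FBS and 2 mM L-glutamine, seeded at 5,000–40,000 cells/well and preincubated 24 h. Drug from DMSO stock, 48 h at 37 °C, 5% CO2. Adherent cells TCA-fixed and stained with 0.4% SRB; A515 read. Percent growth = (Ti−Tz)/(C−Tz)×100, or (Ti−Tz)/Tz×100 when Ti<Tz.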

MOLT-4 [8] = assay: Antiproliferative activity against human MOLT-4 cells assessed as cell growth at 0.00000001 M incubated for 48 hrs by SRB assay relative to control; format: functional; conditions: dose 10 nM, read-out: Activity
DU-145 = assay: Growth inhibition against human DU-145 cells incubated for 48 hrs by sulforhodamine B assay; format: functional
SNB-75 = assay: Antiproliferative activity against human SNB-75 cells assessed as cell growth at 0.00000001 M incubated for 48 hrs by SRB assay relative to control; format: functional; conditions: dose 10 nM, read-out: Activity
HCT-116 = assay: Antiproliferative activity against human HCT-116 cells assessed as cell growth at 0.00001 M incubated for 48 hrs by SRB assay relative to control; format: functional; conditions: read-out: Activity; outline: as §1
NCI-H23 = assay: Antiproliferative activity against human NCI-H23 cells assessed as cell growth at 0.000001 M incubated for 48 hrs by SRB assay relative to control; format: functional; conditions: read-out: Activity
TK-10 = assay: Antiproliferative activity against human TK-10 cells assessed as cell growth at 0.000001 M incubated for 48 hrs by SRB assay relative to control; format: functional; conditions: read-out: Activity
NCI/ADR-RES = assay: Antiproliferative activity against human NCI/ADR-RES cells assessed as cell growth at 0.00001 M incubated for 48 hrs by SRB assay relative to control; format: functional; conditions: read-out: Activity
HOP-62 = assay: Antiproliferative activity against human HOP-62 cells assessed as cell growth at 0.00000001 M incubated for 48 hrs by SRB assay relative to control; format: functional; conditions: dose 10 nM, read-out: Activity; outline: as §1
HOP-92 [9] = assay: Antiproliferative activity against human HOP-92 cells assessed as cell growth at 0.000001 M incubated for 48 hrs by SRB assay relative to control; format: functional; conditions: read-out: Activity; outline: as §1
NCI-H522 = assay: Antiproliferative activity against human NCI-H522 cells assessed as cell growth at 0.000001 M incubated for 48 hrs by SRB assay relative to control; format: functional; conditions: read-out: Activity
SK-OV-3 = assay: Antiproliferative activity against human SK-OV-3 cells assessed as cell growth at 0.00000001 M incubated for 48 hrs by SRB assay relative to control; format: functional; conditions: dose 10 nM, read-out: Activity
MDA-MB-435 [10] = assay: Antiproliferative activity against human MDA-MB-435 cells assessed as cell growth at 0.0001 M incubated for 48 hrs by SRB assay relative to control; format: functional; conditions: read-out: Activity
UO-31 = assay: Growth inhibition against human UO-31 cells incubated for 48 hrs by sulforhodamine B assay; format: functional
ACHN = assay: Antiproliferative activity against human ACHN cells assessed as cell growth at 0.0000001 M incubated for 48 hrs by SRB assay relative to control; format: functional; conditions: dose 100 nM, read-out: Activity; outline: as §2
MOLT-4 [11] = assay: Antiproliferative activity against human MOLT-4 cells assessed as cell growth at 0.0000001 M incubated for 48 hrs by SRB assay relative to control; format: functional; conditions: dose 100 nM, read-out: Activity
786-0 = assay: Antiproliferative activity against human 786-0 cells assessed as cell growth at 0.0001 M incubated for 48 hrs by SRB assay relative to control; format: functional; conditions: read-out: Activity; outline: as §2
Albumin = Albumin (Bos taurus, UniProt P02769); assay: Binding affinity to bovine serum albumin assessed as quenching constant by fluorescence spectroscopic method; conditions: cattle
Hs-578T = assay: Antiproliferative activity against human Hs-578T cells assessed as cell growth inhibition by measuring lethal concentration incubated for 48 hrs by sulforhodamine B assay; format: functional; conditions: read-out: LC50 (the source's name)
OVCAR-8 = assay: Growth inhibition against human OVCAR-8 cells assessed as total growth inhibitory concentration incubated for 48 hrs by sulforhodamine B assay; format: functional

Albumin, sequence (P02769 whole entry): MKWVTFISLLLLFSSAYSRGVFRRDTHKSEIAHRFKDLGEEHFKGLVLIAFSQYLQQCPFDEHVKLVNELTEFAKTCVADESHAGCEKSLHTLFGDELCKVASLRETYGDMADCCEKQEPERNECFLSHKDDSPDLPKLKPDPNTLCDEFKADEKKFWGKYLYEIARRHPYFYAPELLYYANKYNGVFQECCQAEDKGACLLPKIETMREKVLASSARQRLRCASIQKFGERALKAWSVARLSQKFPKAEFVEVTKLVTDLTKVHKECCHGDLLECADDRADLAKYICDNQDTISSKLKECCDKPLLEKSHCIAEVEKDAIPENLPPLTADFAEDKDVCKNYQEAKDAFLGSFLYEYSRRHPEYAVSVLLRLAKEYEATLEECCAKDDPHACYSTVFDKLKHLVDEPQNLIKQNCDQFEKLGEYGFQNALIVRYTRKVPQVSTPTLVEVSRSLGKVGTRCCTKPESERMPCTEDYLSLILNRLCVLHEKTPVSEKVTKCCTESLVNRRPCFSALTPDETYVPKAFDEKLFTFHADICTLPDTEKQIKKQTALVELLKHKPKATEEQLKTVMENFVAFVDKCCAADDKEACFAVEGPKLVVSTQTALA

**Q.** Which results are given for `c1ccc(Cn2cnc3ccc(-c4nc(-c5ccc6c(c5)ncn6C5CCCCC5)cn5ccnc45)cc32)cc1`?
**A.** growth at 0.01 µM (RXF 393): 101%; TGI (MDA-MB-231): 3.69 µM; Activity (Calf thymus DNA): 15.3%; growth at 100 µM (SF-295): -38%; growth at 10 µM (LOX IMVI): -90%; growth at 10 µM (HCC 2998 [1]): -92%; growth at 100 µM (HCC 2998 [2]): -89%; growth at 10 µM (SF-268 [3]): 2%; growth at 0.1 µM (MDA-MB-468): 104%; GI50 (SF-268 [4]): 2.48 µM; growth at 0.1 µM (SW-620): 105%; growth at 1 µM (MDA-MB-435 [5]): 92%; TGI (HCC 2998 [6]): 3.41 µM; growth at 0.01 µM (HOP-92 [7]): 88%; growth at 10 µM (CCRF-CEM): 8%; growth at 0.01 µM (MOLT-4 [8]): 112%; GI50 (DU-145): 3.04 µM; growth at 0.01 µM (SNB-75): 81%; growth at 10 µM (HCT-116): -74%; growth at 1 µM (NCI-H23): 86%; growth at 1 µM (TK-10): 97%; growth at 10 µM (NCI/ADR-RES): -30%; growth at 0.01 µM (HOP-62): 79%; growth at 1 µM (HOP-92 [9]): 65%; growth at 1 µM (NCI-H522): 88%; growth at 0.01 µM (SK-OV-3): 84%; growth at 100 µM (MDA-MB-435 [10]): 2%; GI50 (UO-31): 1.72 µM; growth at 0.1 µM (ACHN): 97%; growth at 0.1 µM (MOLT-4 [11]): 114%; growth at 100 µM (786-0): 4%; Kq (Albumin): 1.14 10^13/M/sec; CC50 (Hs-578T): > 100 µM; TGI (OVCAR-8): 6.54 µM

**Q.** For `COc1ccc(-c2cn3ccnc3c(-c3ccc4ncn(C5CCCCC5)c4c3)n2)cc1`, which growth at 0.01 µM (RXF 393) is on record?
**A.** 102%

**Q.** And the TGI (MDA-MB-231)?
**A.** > 100 µM

**Q.** What about the Activity (Calf thymus DNA) of the same molecule?
**A.** 20.8%

**Q.** What about the growth at 100 µM (SF-295) of the same molecule?
**A.** 2%

**Q.** What about the growth at 10 µM (LOX IMVI) of the same molecule?
**A.** 17%

**Q.** And the growth at 10 µM (HCC 2998 [1])?
**A.** 9%

**Q.** And the growth at 100 µM (HCC 2998 [2])?
**A.** 20%

**Q.** What about the growth at 10 µM (SF-268 [3]) of the same molecule?
**A.** 25%

**Q.** And the growth at 0.1 µM (MDA-MB-468)?
**A.** 99%

**Q.** What about the GI50 (SF-268 [4]) of the same molecule?
**A.** 2.38 µM

**Q.** What about the growth at 0.1 µM (SW-620) of the same molecule?
**A.** 99%

**Q.** And the growth at 1 µM (MDA-MB-435 [5])?
**A.** 7%

**Q.** What about the TGI (HCC 2998 [6]) of the same molecule?
**A.** > 100 µM

**Q.** What about the growth at 0.01 µM (HOP-92 [7]) of the same molecule?
**A.** 96%

**Q.** What about the growth at 10 µM (CCRF-CEM) of the same molecule?
**A.** 16%

**Q.** What about the growth at 0.01 µM (MOLT-4 [8]) of the same molecule?
**A.** 100%

**Q.** What about the GI50 (DU-145) of the same molecule?
**A.** 1.07 µM

**Q.** What about the growth at 0.01 µM (SNB-75) of the same molecule?
**A.** 78%

**Q.** What about the growth at 10 µM (HCT-116) of the same molecule?
**A.** -15%

**Q.** And the growth at 1 µM (NCI-H23)?
**A.** 68%

**Q.** And the growth at 1 µM (TK-10)?
**A.** 84%

**Q.** What about the growth at 10 µM (NCI/ADR-RES) of the same molecule?
**A.** -4%

**Q.** And the growth at 0.01 µM (HOP-62)?
**A.** 92%

**Q.** And the growth at 1 µM (HOP-92 [9])?
**A.** 54%

**Q.** What about the growth at 1 µM (NCI-H522) of the same molecule?
**A.** 28%

**Q.** And the growth at 0.01 µM (SK-OV-3)?
**A.** 87%

**Q.** What about the growth at 100 µM (MDA-MB-435 [10]) of the same molecule?
**A.** 11%

**Q.** And the GI50 (UO-31)?
**A.** 1.35 µM

**Q.** What about the growth at 0.1 µM (ACHN) of the same molecule?
**A.** 100%

**Q.** And the growth at 0.1 µM (MOLT-4 [11])?
**A.** 109%

**Q.** What about the growth at 100 µM (786-0) of the same molecule?
**A.** 2%

**Q.** What about the Kq (Albumin) of the same molecule?
**A.** 1.16 10^13/M/sec

**Q.** And the CC50 (Hs-578T)?
**A.** > 100 µM

**Q.** And the TGI (OVCAR-8)?
**A.** > 100 µM
